# KCNQ1 inh = inhibitors of human KCNQ1 channel, primary screen, cell-based, thallium flux, high-throughput; CHO-K1 KCNQ1, FluxOR thallium flux fluorescence; stronger effect = higher value; Potassium voltage-gated channel subfamily KQT member 1 (Homo sapiens), P51787; 1.3% of 310,000 active; B-score at 10 µM; AID 2642, 2010;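 active = compounds whose thallium flux B-score, printed positive for inhibition, exceeds three library SD while starting fluorescence stays within three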;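 also: channel opened by potassium depolarization with thallium stimulus after 20 min compound exposure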
# KCNQ1 pot = potentiators or activators of KCNQ1 channel, primary screen, cell-based, thallium flux, high-throughput; Potassium voltage-gated channel subfamily KQT member 1 (Homo sapiens), P51787; CHO-K1 KCNQ1, thallium flux FluxOR fluorescence; stronger effect = higher value; B-score at 10 µM; 0.35% of 310,000 active;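 active = fluorescence ratio B-score, a plate-corrected score, at least three library SD, with initial intensity B-score within 5 SD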
#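 Assay system: CHO-K1 cells stably expressing KCNQ1; Medium: assay buffer with matched DMSO; Also added: K+/Tl+ depolarizing stimulus; Dosing: single dose; Timing: dye 90 min, compound 20 min, room temperature; Measured by: kinetic FluxOR thallium fluorescence, 10-s 1-Hz baseline, 110-s post-stimulus read; Read-out: peak-minus-minimum fluorescence over initial fluorescence, negative-control normalized, B-scored.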
# Kir21 inh = inhibitors of mouse Kir2.1 inward-rectifier potassium channel | HEK293-Kir2.1, FluxOR thallium flux fluorescence; stronger effect = lower value | 0.85% of 310,000 active | B-score at 10 µM;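 active = fluorescence ratio B-score at or below minus 3 SD of library scores, with starting-brightness B-score within 2 SD, cut at about -4.2 in these data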;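 also: channel flux triggered by added potassium and thallium sulfate stimulus; B-score of peak minus minimum fluorescence over baseline after thallium stimulus; more negative B-score means stronger Kir2.1 block with less thallium influx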
# KCNK3 block = human KCNK3 channel inhibitors, primary screen, CHO cells, FluxOR thallium flux, B-score | AID 602410, 2012 | Potassium channel subfamily K member 3 (Homo sapiens), O14649 | 0.84% of 340,000 active | FluxOR fluorescence; stronger effect = lower value | B-score at 10 µM;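 active = B-score under library mean minus 4 SD, starting fluorescence ratio at most library mean plus 5 SD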;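 also: more negative B-score means stronger inhibition of thallium flux through KCNK3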
# Target sequence (O14649 whole entry, looked up): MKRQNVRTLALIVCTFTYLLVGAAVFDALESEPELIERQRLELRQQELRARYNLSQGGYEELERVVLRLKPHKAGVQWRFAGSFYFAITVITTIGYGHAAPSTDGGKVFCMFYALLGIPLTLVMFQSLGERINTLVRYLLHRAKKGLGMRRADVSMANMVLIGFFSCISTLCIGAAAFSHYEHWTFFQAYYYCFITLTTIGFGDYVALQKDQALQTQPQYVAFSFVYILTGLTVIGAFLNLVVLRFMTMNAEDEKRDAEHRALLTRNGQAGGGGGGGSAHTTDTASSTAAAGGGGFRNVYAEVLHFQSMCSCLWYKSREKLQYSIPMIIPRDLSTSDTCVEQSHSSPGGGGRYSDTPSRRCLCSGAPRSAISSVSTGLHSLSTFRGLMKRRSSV
# hERG rescue = hERG rescue from dofetilide block, primary screen, cell-based, CHO-hERG, FluxOR thallium flux, dofetilide IC70; Voltage-gated inwardly rectifying potassium channel KCNH2 (Homo sapiens), Q12809; dofetilide IC70 present; activation (rescue from dofetilide block), less the hit threshold, % at 10 µM; 0.51% of 310,000 active; AID 1511, 2009;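 active = activation above the mean of controls blocked by dofetilide plus 5 SD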;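 also: thallium influx through hERG after potassium depolarization seen as dye fluorescence rise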
# KCNK9 block = KCNK9 potassium channel inhibitors, primary screen, HEK293 cells, thallium flux; Potassium channel subfamily K member 9 (Homo sapiens), Q9NPC2; FluxOR thallium flux fluorescence; stronger effect = lower value; B-score at 10 µM; 1.2% of 310,000 active; AID 488922, 2010;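 active = ratio B-score over 3 SD below the library mean, with starting fluorescence within 5 SD of its mean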;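 also: negative B-score means less thallium flux so channel inhibition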
# KCNK3 confirm = retest of human KCNK3 channel inhibitors, confirmation, CHO cells, FluxOR thallium flux, triplicate; shares compounds with KCNK3 block; FluxOR fluorescence; 0% buffer, 100% carvedilol maximal block; ratio percent of control, % at 10 µM; 99% of 2,400 active; AID 651638, 2012;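 active = ratio percent of control, averaged over triplicates, above buffer control mean plus 5 SD, cut at about 64% in these data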;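 also: ratio is the fluorescence rise from min to max over baseline after thallium stimulus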
# KCNK3 uninduced = thallium flux inhibition in non-induced cells, primary screen, counter-screen for KCNK3 inhibitor project, cell-based, non-induced KCNK3 line, FluxOR thallium, triplicate; 40% of 2,400 active; shares compounds with KCNK3 block; thallium flux ratio (lower = more inhibition) at 10 µM; AID 651747, 2012; non-induced KCNK3 parental cells; stronger effect = lower value;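 active = thallium flux ratio, averaged over three wells, more than 5 SD below the buffer control mean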;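 also: host cells are CHO cells without KCNK3 induction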
# A number is an active result; – = inactive; · = no result given. Hits are enriched below; roughly 3.7% of the tested compounds scored in any of these assays.
SMILES,KCNQ1 inh,KCNQ1 pot,Kir21 inh,KCNK3 block,hERG rescue,KCNK9 block,KCNK3 confirm,KCNK3 uninduced
Cc1cccc(/C(N)=N/OC(=O)c2cccc3ccccc23)c1,–,–,–,-9.3,–,–,92,–
CC1CCc2sc(C(=O)N/N=C/c3ccc(O)cc3)cc2C1 (centres undefined),–,–,–,-10.3,–,–,57.3,–
COc1ccc(Nc2ccc(Cl)nn2)cc1,–,–,–,–,–,–,·,·
CC1S/C(=N/N=C/c2ccco2)N(Cc2ccccc2)C1=O (centres undefined),–,–,–,–,–,–,·,·
COc1ccc(OC)c(-c2csc(NC(=O)Cc3cccs3)n2)c1,–,–,–,-8.83,–,–,84.7,–
CCS(=O)(=O)C1=NN2C(=N)/C(=C\c3ccc(OS(=O)(=O)c4ccccc4)cc3)C(=O)N=C2S1,–,–,–,–,–,–,·,·
O=S(=O)(Oc1ccccc1-c1ccccc1)c1ccccc1,·,·,·,–,·,·,·,·
CCOc1ccccc1/C=N/N1CCN(Cc2ccccc2)CC1,–,–,–,-11,–,–,83,–
COCCN(C(=O)COC(=O)c1c(NC(C)=O)sc(C)c1C)c1c(N)n(Cc2ccccc2)c(=O)[nH]c1=O,–,–,–,-9.4,–,–,97,–
O=C(N/N=C/c1cccs1)c1ccc(NC(=O)c2ccccc2Cl)cc1,–,–,–,–,–,–,·,·
O=C(O)CCNc1cc(N2CCN(C(=O)c3ccco3)CC2)c2noc3c2c1C(=O)c1ccccc1-3,–,–,–,–,–,–,·,·
COc1ccc2nc(SCC(=O)NC(C)c3ccccc3)[nH]c2c1 (centres undefined),·,·,·,–,·,·,·,·
CC/C(=C\c1oc2cc3ccccc3cc2[n+]1CC)Nc1ccccc1,9,–,–,-10,–,–,127,0.14
CN(C)c1ccc(C(c2nnnn2C(C)(C)C)N2CCN(C(=O)c3ccco3)CC2)cc1 (centres undefined),–,–,–,–,–,–,·,·
Nc1[nH]c2cc([N+](=O)[O-])ccc2c1-c1ccccn1,–,–,–,-10,–,–,115,0.14
O=C(Nc1ccc(Br)cc1F)c1ccc2c(c1)N(Cc1ccccc1)C(=O)CS2=O (centres undefined),–,–,–,-13,–,–,100,–
Cc1nn(C(C)(C)C)c(OC(=O)c2cccs2)c1S(=O)(=O)c1ccccc1,–,–,–,-10,–,–,117,0.15
O=[N+]([O-])c1ccc(S(=O)(=O)Nc2nc3ccccc3nc2Nc2ccccc2)cc1,–,–,–,-11.3,–,–,106.7,–
N#Cc1nc(COc2ccc(Br)cc2)oc1N1CCCCCC1,–,–,–,-15,–,–,81.7,–
Cc1ccc(NC(=O)c2cccs2)cc1NC(=O)c1ccco1,–,–,–,-8.81,–,–,105.0,–
COc1cc(/C=C(/C#N)C(=O)Nc2ccccc2)c(Br)cc1OCc1ccc(C(=O)O)cc1,–,–,–,–,–,–,·,·
CC(C)(C)c1nc(SCC(=O)N2CCCC2)c2ccccc2n1,–,–,–,–,–,–,·,·
Cc1cc(Cl)ccc1OCC(=O)N(Cc1cccs1)C1CCS(=O)(=O)C1 (centres undefined),–,–,–,-9.9,–,–,59,0.16
O=C(c1cccc(-n2cccc2)c1)N1CCN(S(=O)(=O)c2ccccc2Br)CC1,·,·,·,–,·,·,·,·
O=C(O)c1c[nH]c2c([N+](=O)[O-])cccc2c1=O,·,·,·,–,·,·,·,·
SMILES,KCNQ1 inh,KCNQ1 pot,Kir21 inh,KCNK3 block,hERG rescue,KCNK9 block,KCNK3 confirm,KCNK3 uninduced
O=C(O)C(Cc1ccccc1)N1C(=O)c2ccccc2C1=O (centres undefined),–,–,–,–,–,–,·,·
O=C(CN1C(=O)c2ccccc2C1=O)Nc1cccc(Cl)c1,–,–,–,–,–,–,·,·
O=C(CSc1ccccc1Cl)N1CCC(c2nc3ccccc3s2)CC1,–,–,–,-9.8,–,–,107,–
O=C(NCc1ccccc1)c1cccc(COc2ccccc2Cl)c1,6,–,–,-12,–,–,112,–
CCn1c(SCC(=O)Nc2oc(-c3ccccc3)c(-c3ccccc3)c2C#N)nnc1-c1ccncc1,–,–,–,-9.3,–,–,118,0.14
O=C(COC(=O)c1cc(S(=O)(=O)N2CCOCC2)ccc1F)Nc1ccc(Cl)cn1,·,·,·,–,·,·,·,·
CCCCN=C1CC(C)(C)CC(=O)/C1=C(/O)CCC,–,–,–,-11,–,–,99.7,–
CCN1/C(=C\C(=S)Nc2ccccc2)Sc2ccccc21,–,–,–,-9.82,–,–,110.3,–
CC(=O)Nn1cnc2c(c1=O)C1(CCCC1)Cc1ccccc1-2,·,·,·,–,·,·,·,·
O=C(CCOc1cccc(Br)c1)Nc1ccc(F)c(S(=O)(=O)N2CCOCC2)c1,·,·,·,-12,·,·,97,–
CCOc1ccc2nc(N3CCCCCC3)sc2c1,–,–,–,–,–,–,·,·
CC(=NNC(=O)COc1cccc(C)c1)c1cccnc1,·,·,·,–,·,·,·,·
COc1ccc(-c2cc(C(=O)OCC(=O)N3CCOCC3)c3ccccc3n2)cc1,·,·,·,–,·,·,·,·
Cc1nn(-c2cccc(C(F)(F)F)c2)c(=O)c2ccccc12,–,–,–,-9,–,–,114,0.16
N#Cc1ccccc1Sc1ccccc1C(=O)OCc1nnc(-c2ccccc2)o1,–,–,–,-9.9,–,–,78,–
O=C(Cn1c(=O)n(Cc2ccco2)c(=O)c2ccccc21)Nc1cccc(Cl)c1,–,–,–,-14,–,–,97.7,–
CCCC1(C2CCCC2)NC(=O)NC1=O (centres undefined),·,·,·,–,·,·,·,·
Cc1ccc(CSCC(=O)N(C)CC(=O)Nc2c(Cl)cccc2Cl)cc1,–,–,–,–,–,–,·,·
CSc1cccc(CN2CCC(CO)(Cc3cccc(C(F)(F)F)c3)CC2)c1,–,–,–,-11,–,–,116,0.15
